Data published in PMC3970594 (Memórias do Instituto Oswaldo Cruz, 2013).
Like-named read-outs stand apart in the source and are kept apart here.

Assays:
[1] = ref Rees et al. (1980), cited from earlier work
[2] = ref Chakravarti & Sem Gupta 1950, cited from earlier work
[3] = system: L. (L.) infantum chagasi promastigotes; assay: L.; format: cell-based, Leishmania (Leishmania) infantum chagasi; conditions: evaluation of the IC50
Summary of the method: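 Promastigotes (MHOM/BR/1972/LD; M-199 with 10% FBS, 0.25% haemin) were seeded at 1 × 10⁶ cells/well. Two-fold serial dilutions were applied for 24 h at 24 °C. MTT was added for 4 h at 24 °C, formazan was dissolved in 10% SDS for 18 h, and OD was read at 570 nm. Viability was normalised to untreated promastigotes (100%). IC50 came from a sigmoid dose-response fit, three experiments in duplicate.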

[4] = system: intracellular L. (L.) infantum chagasi amastigotes; assay: Activity against intracellular amastigotes in infected peritoneal macrophages; format: cell-based, Leishmania (Leishmania) infantum chagasi; conditions: ratio of IC50 promastigotes to amastigotes
Summary of the method: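 For amastigotes, BALB/c peritoneal macrophages were plated on coverslips at 4 × 10⁵/well for 24 h. They were infected with hamster-spleen amastigotes at 10:1 for 24 h and washed. Compound was added for 5 days at 37 °C, 5% CO₂. Giemsa counts in 400 macrophages (untreated = 100%) gave a sigmoid-fit IC50, two experiments in duplicate.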

[5] = system: L. (L.) infantum chagasi amastigotes; assay: Treatment of L.; format: in vivo, BALB/c mice; conditions: 50 mg Sb5+/kg/day i.p., four consecutive days
Summary of the method: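 Female BALB/c mice (20-24 g) were infected i.v. by the retro-bulbar route with 1-2 x 10⁷ hamster-spleen amastigotes/150 µL. From day 7, groups of 4 received 50 mg Sb⁵⁺/kg/day i.p. for four consecutive days; controls received PBS. Mice were euthanised two weeks post-infection and liver and spleen were weighed. Amastigotes per 400 nuclei on Giemsa imprints × organ weight (g) gave Leishman-Donovan units.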

Molecule	excreted in the urine ([1]; administered intravenously, after 6 h) [%]	excreted in the urine ([1]; intramuscular injection, after 6-8 h)	time to complete elimination after administration ([2]; healthy individuals, renal excretion) [h]	antimony in the urine 36 h after drug administration ([2]; ill patients (VL), 36 h)	susceptibility of promastigotes [3]	fold more active against amastigotes than against promastigotes [4] [fold]	parasite burden in the spleen, mean (SD) ([5]; untreated control 41.69 (8.60))	parasite burden in the liver, mean (SD) ([5]; untreated control 3,331 (1,745))
O.O.O.O.O.O.O.O.O.O=C([O-])[C@@H]1[O][Sb](=[O])([O][Sb]2(=[O])[O][C@H]([C@H](O)CO)[C@H](O)[C@H](C(=O)[O-])[O]2)[O][C@H]([C@H](O)CO)[C@@H]1O.[Na+].[Na+].[Na+] (some centres unmarked) [sodium stibogluconate]	96	80-91%	–	–	–	–	–	–
meglumine antimoniate [MA]	–	–	24	traces of antimony were still observed in the urine	not susceptible	680	32.17 (19.20) amastigotes per gram	2,696 (1,472) amastigotes per gram
